The text below walks through data of ChEMBL document CHEMBL1144225, “Synthesis and anticonvulsant activities of N-benzyl (2R)-2-acetamido-3-oxysubstituted propionamide derivatives” (Bioorg Med Chem, 2008).

The test system of data set [1] is Mus musculus. The data set is described as follows: Anticonvulsant activity in ip dosed albino mouse by MES seizure test. It counts as functional. Put shortly:
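Mice dosed intraperitoneally and challenged by maximal electroshock (MES). Dose-effect data taken at the time of peak effect, given in hours.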

Data set [2] in a line: Neurotoxicity in ip dosed albino mouse by rotarod test. It counts as toxicity, organism-based. The following applies: in vivo. Put shortly:
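Mice dosed intraperitoneally and tested on the rotorod for neurologic toxicity. Dose-effect data taken at the time of peak effect, given in hours.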
On the technique in general: In the rotarod test animals must keep their balance on a rotating rod.

The species entered for data set [3] is Mus musculus. The data set is described as follows: Protective index, ratio of TD50 for albino mouse by rotarod test to ED50 for albino mouse by MES seizure test. It is filed as functional. A digest of the protocol: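 Protective index calculated as TD50/ED50. TD50 is from the mouse rotorod test and ED50 from the MES test, both after intraperitoneal dosing at the time of peak effect.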

Turning to `CC(=O)N[C@H](COC(C)(C)C)C(=O)NCc1ccccc1`, in the data set with Mus musculus [1], the 50% effect level (ED50) was put at a dose of 30 mg/kg. Also, the TD50 – broadly, the 50% point of the dose-response relation for the toxic effect studied – in data set [2] is 100 mg/kg.

On to `CCOC[C@@H](NC(C)=O)C(=O)NCc1ccccc1`, for which, in the data set with Mus musculus [1], the median effective dose (ED50) (as a rule, the midpoint of the dose-response relation) stood at 7.9 mg/kg. The TD50 in data set [2] stood at 44 mg/kg. Besides, in the data set filed under Mus musculus [3], the “Ratio TD50/ED50” value worked out at 5.6.

On to `CCCC(CCC)C(=O)[O-].[Na+]` [VALPROATE SODIUM], for which the ED50 with Mus musculus [1] came out at 270 mg/kg.

On to `CCC1(c2ccccc2)C(=O)NC(=O)NC1=O` [PHENOBARBITAL], for which the ED50 in the data set with Mus musculus [1] came out at 22 mg/kg.

`CC(=O)N[C@H](COC(C)C)C(=O)NCc1ccccc1`: the 50% effect level with Mus musculus [1] (ED50) was put at a dose of 23 mg/kg. In addition, the TD50 in data set [2] came to 77 mg/kg. Moreover, in the data set listed under Mus musculus [3], the “Ratio TD50/ED50” value came out at 3.3.

Take `COCCOCCOC[C@@H](NC(C)=O)C(=O)NCc1ccccc1`: the ED50 with Mus musculus [1] is greater than 300 mg/kg. The compound further had a TD50 in data set [2] greater than 300 mg/kg.

In the data set on Mus musculus [1], `CC(=O)N[C@H](COc1ccccc1)C(=O)NCc1ccccc1` showed an ED50 of 100 mg/kg. For the same compound, the TD50 in data set [2] came to 30 mg/kg.
